Values after ≈ are worked out from the molar mass of the structure shown.
Legend:
[1] = test system: P388; assay: Concentration required for 50% inhibition of incorporation of labeled thymidine by p388 cells for synthesis of DNA (in vitro); assay type: functional; conditions: Mus musculus, read-out: ED50 (the source's name)
[2] = test system: P388; assay: Concentration required for 50% inhibition of incorporation of labeled uridine by P388 cells for the synthesis of RNA (in vitro); assay type: functional; conditions: Mus musculus, read-out: ED50 (the source's name)
[3] = test system: P388; assay: Median survival time of the P388 cells implanted CDF1 male mice in vivo; assay type: functional, Mus musculus
Method in brief: (§1)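 CDF1 male mice, groups of seven, given 10^6 P388 cells ip on day 0; drug ip in 5% DMSO–saline on days 1, 5 and 9; controls received vehicle; range of doses tested, optimal nontoxic dose listed; median survival time; %ILS = (treated − control)/control × 100; average of two or more experiments.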

[4] = test system: CCRF-CEM; assay: In vitro antitumor activity against human lymphoblastic leukemia cells.; assay type: functional; conditions: read-out: ID50 (the source's name)
Method in brief: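 Human lymphoblastic leukemia CCRF-CEM cells grown in suspension culture; growth inhibition in vitro; ID50 (ng/mL) reported as the 50% inhibitory dose.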

[5] = test system: P388; assay: Optimal dose for antitumor activity was measured in P388 cells of CDF1 male mice in vivo; assay type: functional, Mus musculus; method in brief: as §1
[6] = test system: P388; assay: Percent of increased life span of P388 cells implanted CDF1 male mice; assay type: functional, Mus musculus; method in brief: as §1
[7] = species: Bos taurus; assay: Thermal denaturation (deltaTm) of compound against calf thymus DNA was measured; assay type: ADME; conditions: cattle, in vitro
Method in brief: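 Calf thymus DNA (MW 100 000–500 000) in 0.01 M phosphate, 5 × 10^-3 M EDTA, pH 7.0; drug 7 × 10^-4 M, DNA nucleotide 7 × 10^-3 M; 259 nm absorbance read at 0.25–1.0 °C steps; Tm taken at 50% hyperchromicity; ΔTm = complex Tm minus DNA Tm.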

SMILES | EC50 [1] | EC50 [2] | MST [3] | IC50 [4] | Optimal dose [5] | ILS [6] | Delta Tm [7]
Cc1c2oc3c(C)c(O)c(N)c(C(=O)N[C@@H]4C(=O)N[C@H](C(C)C)C(=O)N5CCC[C@H]5C(=O)N(C)CC(=O)N(C)[C@@H](C(C)C)C(=O)O[C@@H]4C)c3nc-2c(C(=O)N[C@@H]2C(=O)N[C@H](C(C)C)C(=O)N3CCC[C@H]3C(=O)N(C)CC(=O)N(C)[C@@H](C(C)C)C(=O)O[C@@H]2C)c/c1=N/Cc1cccc(Oc2ccccc2)c1 | 1.5 µM | 0.7 µM | – | – | – | – | –
Cc1c2oc3c(C)c(OC(=O)c4ccccc4)cc(C(=O)N[C@@H]4C(=O)N[C@H](C(C)C)C(=O)N5CCC[C@H]5C(=O)N(C)CC(=O)N(C)[C@@H](C(C)C)C(=O)O[C@@H]4C)c3nc-2c(C(=O)N[C@@H]2C(=O)N[C@H](C(C)C)C(=O)N3CCC[C@H]3C(=O)N(C)CC(=O)N(C)[C@@H](C(C)C)C(=O)O[C@@H]2C)c(N)c1=O | – | – | 20 days | 2.5 µg/mL (≈ 1.82 µM) | 0.75 mg/kg | 91% | –
Cc1c2oc3c(C)c(O)c(N)c(C(=O)N[C@@H]4C(=O)N[C@H](C(C)C)C(=O)N5CCC[C@H]5C(=O)N(C)CC(=O)N(C)[C@@H](C(C)C)C(=O)O[C@@H]4C)c3nc-2c(C(=O)N[C@@H]2C(=O)N[C@H](C(C)C)C(=O)N3CCC[C@H]3C(=O)N(C)CC(=O)N(C)[C@@H](C(C)C)C(=O)O[C@@H]2C)c/c1=N/Cc1ccco1 | 2.45 µM | 0.81 µM | – | – | – | – | –
Cc1c2oc3c(C)c(OCc4ccc(Cl)c(Cl)c4)cc(C(=O)N[C@@H]4C(=O)N[C@H](C(C)C)C(=O)N5CCC[C@H]5C(=O)N(C)CC(=O)N(C)[C@@H](C(C)C)C(=O)O[C@@H]4C)c3nc-2c(C(=O)N[C@@H]2C(=O)N[C@H](C(C)C)C(=O)N3CCC[C@H]3C(=O)N(C)CC(=O)N(C)[C@@H](C(C)C)C(=O)O[C@@H]2C)c(N)c1=O | – | – | 19 days | – | 0.5 mg/kg | 81% | –
Cc1c2oc3c(C)c(O)c(N)c(C(=O)N[C@@H]4C(=O)N[C@H](C(C)C)C(=O)N5CCC[C@H]5C(=O)N(C)CC(=O)N(C)[C@@H](C(C)C)C(=O)O[C@@H]4C)c3nc-2c(C(=O)N[C@@H]2C(=O)N[C@H](C(C)C)C(=O)N3CCC[C@H]3C(=O)N(C)CC(=O)N(C)[C@@H](C(C)C)C(=O)O[C@@H]2C)cc1=N | 1.23 µM | 0.082 µM | – | – | – | – | –
COc1cc(C(=O)N[C@@H]2C(=O)N[C@H](C(C)C)C(=O)N3CCC[C@H]3C(=O)N(C)CC(=O)N(C)[C@@H](C(C)C)C(=O)O[C@@H]2C)c2nc3c(C(=O)N[C@@H]4C(=O)N[C@H](C(C)C)C(=O)N5CCC[C@H]5C(=O)N(C)CC(=O)N(C)[C@@H](C(C)C)C(=O)O[C@@H]4C)c(N)c(=O)c(C)c-3oc2c1C | 0.628 µM | 0.069 µM | 19 days | 0.16 µg/mL (≈ 0.124 µM) | 0.6 mg/kg | 81% | –
CCCNc1c(C(=O)N[C@@H]2C(=O)N[C@H](C(C)C)C(=O)N3CCC[C@H]3C(=O)N(C)CC(=O)N(C)[C@@H](C(C)C)C(=O)O[C@@H]2C)c2nc3c(C(=O)N[C@@H]4C(=O)N[C@H](C(C)C)C(=O)N5CCC[C@H]5C(=O)N(C)CC(=O)N(C)[C@@H](C(C)C)C(=O)O[C@@H]4C)ccc(C)c3oc-2c(C)c1=O | > 5.5 µM | 1.82 µM | 17 days | 0.45 µg/mL (≈ 0.347 µM) | 1.2 mg/kg | 55% | –
Cc1c2oc3c(C)c(O)c(N)c(C(=O)N[C@@H]4C(=O)N[C@H](C(C)C)C(=O)N5CCC[C@H]5C(=O)N(C)CC(=O)N(C)[C@@H](C(C)C)C(=O)O[C@@H]4C)c3nc-2c(C(=O)N[C@@H]2C(=O)N[C@H](C(C)C)C(=O)N3CCC[C@H]3C(=O)N(C)CC(=O)N(C)[C@@H](C(C)C)C(=O)O[C@@H]2C)c/c1=N/Cc1ccccc1 | 2.7 µM | 1.4 µM | – | – | – | – | –
Cc1c2oc3c(C)c(OCc4ccc([N+](=O)[O-])cc4)cc(C(=O)N[C@@H]4C(=O)N[C@H](C(C)C)C(=O)N5CCC[C@H]5C(=O)N(C)CC(=O)N(C)[C@@H](C(C)C)C(=O)O[C@@H]4C)c3nc-2c(C(=O)N[C@@H]2C(=O)N[C@H](C(C)C)C(=O)N3CCC[C@H]3C(=O)N(C)CC(=O)N(C)[C@@H](C(C)C)C(=O)O[C@@H]2C)c(N)c1=O | – | – | 14 days | 0.5 µg/mL (≈ 0.355 µM) | 0.6 mg/kg | 33% | –
CCCCOc1cc(C(=O)N[C@@H]2C(=O)N[C@H](C(C)C)C(=O)N3CCC[C@H]3C(=O)N(C)CC(=O)N(C)[C@@H](C(C)C)C(=O)O[C@@H]2C)c2nc3c(C(=O)N[C@@H]4C(=O)N[C@H](C(C)C)C(=O)N5CCC[C@H]5C(=O)N(C)CC(=O)N(C)[C@@H](C(C)C)C(=O)O[C@@H]4C)c(N)c(=O)c(C)c-3oc2c1C [listing 1 of 2 here] | 11.3 µM | 0.77 µM | 14 days | – | 0.75 mg/kg | 33% | –
CCOc1cc(C(=O)N[C@@H]2C(=O)N[C@H](C(C)C)C(=O)N3CCC[C@H]3C(=O)N(C)CC(=O)N(C)[C@@H](C(C)C)C(=O)O[C@@H]2C)c2nc3c(C(=O)N[C@@H]4C(=O)N[C@H](C(C)C)C(=O)N5CCC[C@H]5C(=O)N(C)CC(=O)N(C)[C@@H](C(C)C)C(=O)O[C@@H]4C)c(N)c(=O)c(C)c-3oc2c1C | 1.63 µM | 0.151 µM | 20 days | 0.17 µg/mL (≈ 0.131 µM) | 0.45 mg/kg | 91% | –
Cc1c2oc3c(C)ccc(C(=O)N[C@@H]4C(=O)N[C@H](C(C)C)C(=O)N5CCC[C@H]5C(=O)N(C)CC(=O)N(C)[C@@H](C(C)C)C(=O)O[C@@H]4C)c3nc-2c(C(=O)N[C@@H]2C(=O)N[C@H](C(C)C)C(=O)N3CCC[C@H]3C(=O)N(C)CC(=O)N(C)[C@@H](C(C)C)C(=O)O[C@@H]2C)c(NCCCN)c1=O | 0.43 µM | 0.118 µM | 30 days | 0.3 µg/mL (≈ 0.229 µM) | 1.2 mg/kg | 172% | –
Cc1c2oc3c(C)c(O)c(N)c(C(=O)N[C@@H]4C(=O)N[C@H](C(C)C)C(=O)N5CCC[C@H]5C(=O)N(C)CC(=O)N(C)[C@@H](C(C)C)C(=O)O[C@@H]4C)c3nc-2c(C(=O)N[C@@H]2C(=O)N[C@H](C(C)C)C(=O)N3CCC[C@H]3C(=O)N(C)CC(=O)N(C)[C@@H](C(C)C)C(=O)O[C@@H]2C)c/c1=N/Cc1ccc[nH]1 | 0.37 µM | 0.184 µM | – | – | – | – | –
Cc1c2oc3c(C)c(O)c(N)c(C(=O)N[C@@H]4C(=O)N[C@H](C(C)C)C(=O)N5CCC[C@H]5C(=O)N(C)CC(=O)N(C)[C@@H](C(C)C)C(=O)O[C@@H]4C)c3nc-2c(C(=O)N[C@@H]2C(=O)N[C@H](C(C)C)C(=O)N3CCC[C@H]3C(=O)N(C)CC(=O)N(C)[C@@H](C(C)C)C(=O)O[C@@H]2C)cc1=O | 5.08 µM | 3.22 µM | 24 days | 0.95 µg/mL (≈ 0.747 µM) | 1.2 mg/kg | 129% | –
Cc1c2oc3c(C)c(OC(=O)c4ccc5ccccc5c4)cc(C(=O)N[C@@H]4C(=O)N[C@H](C(C)C)C(=O)N5CCC[C@H]5C(=O)N(C)CC(=O)N(C)[C@@H](C(C)C)C(=O)O[C@@H]4C)c3nc-2c(C(=O)N[C@@H]2C(=O)N[C@H](C(C)C)C(=O)N3CCC[C@H]3C(=O)N(C)CC(=O)N(C)[C@@H](C(C)C)C(=O)O[C@@H]2C)c(N)c1=O | – | – | 18 days | – | 0.9 mg/kg | 71% | –
CCCCNc1c(C(=O)N[C@@H]2C(=O)N[C@H](C(C)C)C(=O)N3CCC[C@H]3C(=O)N(C)CC(=O)N(C)[C@@H](C(C)C)C(=O)O[C@@H]2C)c2nc3c(C(=O)N[C@@H]4C(=O)N[C@H](C(C)C)C(=O)N5CCC[C@H]5C(=O)N(C)CC(=O)N(C)[C@@H](C(C)C)C(=O)O[C@@H]4C)ccc(C)c3oc-2c(C)c1=O | – | – | 15 days | 0.95 µg/mL (≈ 0.724 µM) | 0.9 mg/kg | 36% | –
Cc1c2oc3c(C)c(OCc4ccc(Cl)cc4)cc(C(=O)N[C@@H]4C(=O)N[C@H](C(C)C)C(=O)N5CCC[C@H]5C(=O)N(C)CC(=O)N(C)[C@@H](C(C)C)C(=O)O[C@@H]4C)c3nc-2c(C(=O)N[C@@H]2C(=O)N[C@H](C(C)C)C(=O)N3CCC[C@H]3C(=O)N(C)CC(=O)N(C)[C@@H](C(C)C)C(=O)O[C@@H]2C)c(N)c1=O | – | – | 16 days | 0.5 µg/mL (≈ 0.358 µM) | 0.45 mg/kg | 52% | –
CCCCCCOc1cc(C(=O)N[C@@H]2C(=O)N[C@H](C(C)C)C(=O)N3CCC[C@H]3C(=O)N(C)CC(=O)N(C)[C@@H](C(C)C)C(=O)O[C@@H]2C)c2nc3c(C(=O)N[C@@H]4C(=O)N[C@H](C(C)C)C(=O)N5CCC[C@H]5C(=O)N(C)CC(=O)N(C)[C@@H](C(C)C)C(=O)O[C@@H]4C)c(N)c(=O)c(C)c-3oc2c1C | – | – | – | – | – | – | 1
CCCCOc1cc(C(=O)N[C@@H]2C(=O)N[C@H](C(C)C)C(=O)N3CCC[C@H]3C(=O)N(C)CC(=O)N(C)[C@@H](C(C)C)C(=O)O[C@@H]2C)c2nc3c(C(=O)N[C@@H]4C(=O)N[C@H](C(C)C)C(=O)N5CCC[C@H]5C(=O)N(C)CC(=O)N(C)[C@@H](C(C)C)C(=O)O[C@@H]4C)c(N)c(=O)c(C)c-3oc2c1C [listing 2 of 2 here] | – | – | – | – | – | – | 2.7
Cc1c2oc3c(C)ccc(C(=O)N[C@@H]4C(=O)N[C@H](C(C)C)C(=O)N5CCC[C@H]5C(=O)N(C)CC(=O)N(C)[C@@H](C(C)C)C(=O)O[C@@H]4C)c3nc-2c(C(=O)N[C@@H]2C(=O)N[C@H](C(C)C)C(=O)N3CCC[C@H]3C(=O)N(C)CC(=O)N(C)[C@@H](C(C)C)C(=O)O[C@@H]2C)c(NCCCCCCCCN)c1=O | – | – | 14 days | 0.31 µg/mL (≈ 0.224 µM) | 1.8 mg/kg | 27% | –

— ChEMBL document CHEMBL1121923, “N2- and C-7 substituted actinomycin D analogues: synthesis, DNA-binding affinity, and biochemical and biological properties. Structure-activity relationship” (J Med Chem, 1981)
